Measurements reported in ChEMBL document CHEMBL4396880, “Development of Small-Molecules Targeting Receptor Activator of Nuclear Factor-κB Ligand (RANKL)-Receptor Activator of Nuclear Factor-κB (RANK) Protein-Protein Interaction by Structure-Based Virtual Screening and Hit Optimization” (J Med Chem, 2019).
Calls of active or inactive are those of the source. The calls are words filed in the database; no cut-off is given here.

Experiments:
[1] = target: T1, Tumor necrosis factor ligand superfamily member 11 (Homo sapiens, UniProt O14788); test: Binding affinity to human RANKL by surface plasmon resonance analysis
T1 sequence (O14788 whole entry): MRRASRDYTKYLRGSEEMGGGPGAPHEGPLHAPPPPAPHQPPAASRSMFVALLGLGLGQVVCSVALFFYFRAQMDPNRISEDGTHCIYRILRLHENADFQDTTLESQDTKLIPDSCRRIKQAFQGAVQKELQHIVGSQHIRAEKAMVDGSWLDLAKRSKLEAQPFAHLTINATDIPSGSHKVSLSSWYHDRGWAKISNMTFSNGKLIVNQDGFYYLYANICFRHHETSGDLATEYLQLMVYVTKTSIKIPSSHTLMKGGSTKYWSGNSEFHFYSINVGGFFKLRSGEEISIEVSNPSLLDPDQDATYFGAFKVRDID

[2] = target: T2, Tumor necrosis factor ligand superfamily member 11/11A (Mus musculus) (UniProt O35235+O35305); test: Inhibition of RANKL-RANK protein-protein interaction in C57/BL6 mouse bone marrow macrophage assessed as suppression of M-CSF/mRANKL-induced osteoclastogenesis by measuring reduction in TRAP activity at 5 uM measured after 3 days by colorimetric assay relative to control
Method in brief: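 BMMs were incubated with the test compound at 5 μM, together with RANKL (50 ng/mL) and M-CSF (20 ng/mL), for 3 days. Osteoclastogenesis was then read out as tartrate-resistant acid phosphatase (TRAP) activity.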

[3] = target: T2, Tumor necrosis factor ligand superfamily member 11/11A (Mus musculus); test: Inhibition of RANKL-RANK protein-protein interaction in C57/BL6 mouse bone marrow macrophage assessed as suppression of M-CSF/mRANKL-induced osteoclastogenesis by measuring reduction in NFATc1 mRNA level measured after 3 days by Trizol-reagent-based qRT-PCR analysis
Method in brief: (§1)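 BMMs were treated with graded compound concentrations during RANKL-driven osteoclastogenesis. On day 3 of culture, NFATc1, TRAP and cathepsin K transcripts were quantified by real-time PCR.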

[4] = target: T2, Tumor necrosis factor ligand superfamily member 11/11A (Mus musculus); test: Inhibition of RANKL-RANK protein-protein interaction in C57/BL6 mouse bone marrow macrophage assessed as suppression of M-CSF/mRANKL-induced osteoclastogenesis by measuring reduction in cathepsin K mRNA level measured after 3 days by Trizol-reagent-based qRT-PCR analysis; method in brief: as §1
BMDM = test: Cytotoxicity against M-CSF-stimulated C57/BL6 mouse bone marrow macrophages assessed as reduction in cell viability up to 10 uM measured after 2 days by MTT assay; type: cell-based; details: 48 h
[5] = target: T3, Tumor necrosis factor ligand superfamily member 11 (Homo sapiens) (UniProt O14788); test: (§2) Inhibition of RANK binding to human RANKL measured after 1 h by surface plasmon resonance analysis
T3 sequence (whole entry): T1 sequence (O14788 whole entry)

[6] = target: T1, Tumor necrosis factor ligand superfamily member 11; test: as §2
[7] = target: T2, Tumor necrosis factor ligand superfamily member 11/11A (Mus musculus); test: Inhibition of RANKL-RANK protein-protein interaction in C57/BL6 mouse bone marrow macrophage assessed as suppression of M-CSF/mRANKL-induced osteoclastogenesis by measuring reduction in TRAP mRNA level measured after 3 days by Trizol-reagent-based qRT-PCR analysis; method in brief: as §1
[8] = target: T2, Tumor necrosis factor ligand superfamily member 11/11A (Mus musculus); test: (§3) Inhibition of RANKL-RANK protein-protein interaction in C57/BL6 mouse bone marrow macrophage assessed as suppression of M-CSF/mRANKL-induced osteoclast differentiation by measuring decrease in multinucleated TRAP+ cells at 10 uM supplemented with fresh medium containing compounds every 2 days for 5 to 6 days by TRAP staining-based microscopic analysis relative to control; type: cell-based
Method in brief: (§4)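 Bone marrow macrophages were exposed to the test compound at the indicated concentrations for 5 days under M-CSF/RANKL stimulation. TRAP-positive multinucleated cells were then counted as the measure of osteoclast formation.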

[9] = target: T2, Tumor necrosis factor ligand superfamily member 11/11A (Mus musculus); test: as §3, with “cells” for “cells at 10 uM”, “analysis” for “analysis relative to control”; type: cell-based; method in brief: as §4
[10] = target: T4, Tumor necrosis factor ligand superfamily member 11/11A (Mus musculus, UniProt O35235+O35305); test: as above; type: cell-based; method in brief: as §4
T4 sequence (O35235 whole entry): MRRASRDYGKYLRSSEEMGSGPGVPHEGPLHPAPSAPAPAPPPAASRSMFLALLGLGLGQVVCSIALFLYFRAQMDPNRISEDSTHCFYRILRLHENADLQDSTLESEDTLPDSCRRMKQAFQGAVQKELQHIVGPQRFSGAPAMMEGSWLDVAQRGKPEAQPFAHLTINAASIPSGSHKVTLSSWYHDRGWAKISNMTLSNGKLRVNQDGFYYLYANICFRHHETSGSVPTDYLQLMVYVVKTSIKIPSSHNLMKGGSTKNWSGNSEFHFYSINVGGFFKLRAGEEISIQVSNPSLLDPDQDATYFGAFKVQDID
T4 sequence (O35305 whole entry): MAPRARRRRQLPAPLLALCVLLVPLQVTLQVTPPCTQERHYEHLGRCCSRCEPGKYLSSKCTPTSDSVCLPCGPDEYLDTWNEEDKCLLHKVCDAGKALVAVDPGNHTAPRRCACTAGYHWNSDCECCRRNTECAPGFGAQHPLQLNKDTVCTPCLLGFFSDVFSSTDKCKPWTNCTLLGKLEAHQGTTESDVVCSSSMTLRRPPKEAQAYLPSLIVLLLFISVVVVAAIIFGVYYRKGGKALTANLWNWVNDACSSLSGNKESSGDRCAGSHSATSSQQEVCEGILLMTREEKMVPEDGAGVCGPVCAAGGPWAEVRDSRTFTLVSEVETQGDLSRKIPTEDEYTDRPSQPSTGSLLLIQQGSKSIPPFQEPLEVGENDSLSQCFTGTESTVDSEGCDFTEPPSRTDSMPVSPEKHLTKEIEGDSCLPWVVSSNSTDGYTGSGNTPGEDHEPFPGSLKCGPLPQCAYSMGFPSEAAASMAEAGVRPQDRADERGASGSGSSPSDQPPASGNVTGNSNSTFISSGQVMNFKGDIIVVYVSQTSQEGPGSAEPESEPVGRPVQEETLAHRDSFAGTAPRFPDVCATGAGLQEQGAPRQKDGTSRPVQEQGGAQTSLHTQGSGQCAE

[11] = target: T2, Tumor necrosis factor ligand superfamily member 11/11A (Mus musculus); test: as §3, with “5” for “10”; type: cell-based; method in brief: as §4
Tumor necrosis factor = Tumor necrosis factor (Homo sapiens, UniProt P01375); test: Binding affinity to human TNFalpha by surface plasmon resonance analysis
Sequence of Tumor necrosis factor (P01375 whole entry): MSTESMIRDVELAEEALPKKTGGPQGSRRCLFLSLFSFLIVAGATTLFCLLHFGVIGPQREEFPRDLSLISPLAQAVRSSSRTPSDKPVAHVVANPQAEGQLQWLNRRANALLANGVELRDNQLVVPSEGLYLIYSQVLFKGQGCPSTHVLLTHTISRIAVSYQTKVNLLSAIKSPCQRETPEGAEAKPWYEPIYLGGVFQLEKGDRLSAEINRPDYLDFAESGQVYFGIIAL

[12] = Cytotoxicity against M-CSF-stimulated C57/BL6 mouse bone marrow macrophages assessed as cell viability at 10 uM measured after 2 days by MTT assay (reference value: 100%); type: cell-based; details: M-CSF-stimulated bone marrow macrophages (BMDM), read-out: Activity
[13] = target: T2, Tumor necrosis factor ligand superfamily member 11/11A (Mus musculus); test: Inhibition of RANKL-RANK protein-protein interaction in C57/BL6 mouse bone marrow macrophage assessed as suppression of M-CSF/mRANKL-induced osteoclastogenesis by measuring reduction in cathepsin K mRNA level at 2.5 uM measured after 3 days by Trizol-reagent-based qRT-PCR analysis; method in brief: as §1
[14] = target: T2, Tumor necrosis factor ligand superfamily member 11/11A (Mus musculus); test: as §3, with “nuclei size of F-actin ring formation” for “multinucleated TRAP+ cells”, “5” for “10”, “rhodamine phalloidin/DAPI” for “TRAP”, “analysis” for “analysis relative to control”; type: protein assay
[15] = target: T2, Tumor necrosis factor ligand superfamily member 11/11A (Mus musculus); test: as §3, with “5” for “10”, “analysis” for “analysis relative to control”; type: cell-based; method in brief: as §4
[16] = target: T2, Tumor necrosis factor ligand superfamily member 11/11A (Mus musculus); test: Inhibition of RANKL-RANK protein-protein interaction in C57/BL6 mouse bone marrow macrophage assessed as suppression of M-CSF/mRANKL-induced osteoclastogenesis by measuring reduction in NFATc1 mRNA level at 2.5 uM measured after 3 days by Trizol-reagent-based qRT-PCR analysis; method in brief: as §1
[17] = target: T2, Tumor necrosis factor ligand superfamily member 11/11A (Mus musculus); test: Inhibition of RANKL-RANK protein-protein interaction in C57/BL6 mouse bone marrow macrophage assessed as suppression of M-CSF/mRANKL-induced osteoclastogenesis by measuring reduction in c-fos expression measured after 3 days by Western blot analysis
[18] = target: T2, Tumor necrosis factor ligand superfamily member 11/11A (Mus musculus); test: as §3, with “nuclei number of F-actin ring formation” for “multinucleated TRAP+ cells”, “5” for “10”, “rhodamine phalloidin/DAPI” for “TRAP”, “analysis” for “analysis relative to control”; type: protein assay
[19] = target: T2, Tumor necrosis factor ligand superfamily member 11/11A (Mus musculus); test: Inhibition of RANKL-RANK protein-protein interaction in C57/BL6 mouse bone marrow macrophage assessed as suppression of M-CSF/mRANKL-induced osteoclastogenesis by measuring reduction in TRAP mRNA level at 2.5 uM measured after 3 days by Trizol-reagent-based qRT-PCR analysis; method in brief: as §1
[20] = target: T2, Tumor necrosis factor ligand superfamily member 11/11A (Mus musculus); test: Inhibition of RANKL-RANK protein-protein interaction in C57/BL6 mouse bone marrow macrophage assessed as suppression of M-CSF/mRANKL-induced bone resorption at 1 to 5 uM measured after 2 days by toluidine blue staining-based confocal microscopic analysis
[21] = target: T2, Tumor necrosis factor ligand superfamily member 11/11A (Mus musculus); test: Inhibition of RANKL-RANK protein-protein interaction in C57/BL6 mouse bone marrow macrophage assessed as suppression of M-CSF/mRANKL-induced osteoclastogenesis by measuring reduction in NFATc1 expression measured after 3 days by Western blot analysis

Cc1cccc(C)c1NC(=O)C(Cc1c[nH]c2ccccc12)NC(=O)OCc1ccccc1 (racemic)
Kd [1]: 9.8 µM
inhibition [2]: 54.9 to 68.4%
inhibition [3]: Dose-dependent effect
inhibition [4]: Dose-dependent effect
Activity (BMDM): Non-Toxic
inhibition [5]: Dose-dependent effect
IC50 [6]: 26.2 µM
inhibition [7]: Dose-dependent effect
inhibition [8]: 93.3%
inhibition [9]: Dose-dependent effect
IC50 [10]: 6.6 µM
inhibition [11]: 50%

Cc1cccc(C)c1NC(=O)C(Cc1c[nH]c2ccccc12)NCCCc1ccccc1 (racemic)
Kd (Tumor necrosis factor): 93.6 µM
Kd [1]: 0.614 µM
viability at 48 h, 10 µM [12]: 110%
inhibition [13]: Active
inhibition [2]: 92.9%
inhibition [14]: Dose-dependent effect
inhibition [15]: 100%
inhibition [16]: Active
inhibition [17]: Dose-dependent effect
inhibition [18]: Dose-dependent effect
inhibition [19]: Active
inhibition [20]: Active
inhibition [9]: Dose-dependent effect
inhibition [21]: Dose-dependent effect
